Measurements published in ChEMBL document CHEMBL4028909, “Discovery of an Orally Bioavailable Benzofuran Analogue That Serves as a β-Amyloid Aggregation Inhibitor for the Potential Treatment of Alzheimer's Disease” (J Med Chem, 2018).
Calls of active or inactive are those of the source. The calls are words filed in the database; no cut-off is given here.

Molecular target: Amyloid-beta precursor protein (Homo sapiens) (UniProt P05067)
Experiment: Induction of HFIP-pretreated amyloid beta (1 to 42) (unknown origin) disaggregation after 48 hrs by silver staining-based SDS-PAGE analysis
Outline: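 Aβ aggregates were incubated with compound for 48 h, with congo red as positive control. Size distribution (monomer, dimer, trimer, high-molecular-weight species) was analysed by SDS-PAGE with silver staining at the start and at the end of incubation.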

Chain of Amyloid-beta precursor protein (Homo sapiens) (P05067 whole entry): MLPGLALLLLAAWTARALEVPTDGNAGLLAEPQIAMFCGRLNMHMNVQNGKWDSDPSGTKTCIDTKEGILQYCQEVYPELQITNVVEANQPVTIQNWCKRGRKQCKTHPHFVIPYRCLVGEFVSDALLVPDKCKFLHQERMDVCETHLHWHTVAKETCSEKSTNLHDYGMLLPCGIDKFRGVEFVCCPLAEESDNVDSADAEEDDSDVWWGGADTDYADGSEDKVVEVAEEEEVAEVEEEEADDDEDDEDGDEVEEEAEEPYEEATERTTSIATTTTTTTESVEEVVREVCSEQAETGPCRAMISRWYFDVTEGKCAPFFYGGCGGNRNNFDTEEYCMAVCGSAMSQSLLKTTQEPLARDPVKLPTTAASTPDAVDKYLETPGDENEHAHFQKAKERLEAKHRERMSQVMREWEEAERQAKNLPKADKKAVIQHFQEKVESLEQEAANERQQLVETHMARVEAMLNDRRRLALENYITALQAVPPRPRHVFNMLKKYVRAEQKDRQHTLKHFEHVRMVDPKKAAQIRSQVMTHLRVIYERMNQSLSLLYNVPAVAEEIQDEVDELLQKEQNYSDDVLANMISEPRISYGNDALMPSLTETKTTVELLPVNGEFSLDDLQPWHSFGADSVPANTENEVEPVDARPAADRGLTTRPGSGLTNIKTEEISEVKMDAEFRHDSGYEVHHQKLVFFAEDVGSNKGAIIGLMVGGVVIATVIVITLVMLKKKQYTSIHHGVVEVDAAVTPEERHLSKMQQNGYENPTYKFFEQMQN

Nc1c(/N=N/c2ccc(-c3ccc(/N=N/c4cc(S(=O)(=O)O)c5ccccc5c4N)cc3)cc2)cc(S(=O)(=O)O)c2ccccc12
Activity: Active
